18 compounds from ChEMBL document CHEMBL1134471, “Antimycobacterial activity of substituted isosteres of pyridine- and pyrazinecarboxylic acids. 2” (2001) can be followed below.

SMILES strings stand for the structures. Values joined by “and” are separate entries in the source; they are usually repeats but may differ in a detail not shown here. Equal values may be shown once.

This assay concerns Mycobacterium tuberculosis. In words: Minimum inhibitory concentration against Mycobacterium tuberculosis H37Rv (ATCC 27294) in BACTEC 6A medium. It is filed as functional. An outline of the steps:
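M. tuberculosis H37Rv ATCC 27294 tested in the BACTEC 460 radiometric system in BACTEC 6A medium. Percent inhibition = 1 − (growth index of test sample / growth index of control) × 100. MIC taken as the lowest concentration inhibiting 99% of the inoculum.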
Turning to `Sc1nc(-c2ccncc2)no1`, the minimum inhibitory concentration (MIC) is > 1600 µM and > 286 µg/mL.

`O=c1oc(-c2cccnc2)ns1`: the minimal inhibitory concentration (MIC) was 25 µM and 4.5 µg/mL.

Take `NC(=O)c1cnccn1` [PYRAZINAMIDE]: the MIC was 400 µM and 49 µg/mL.

For `O=c1oc(-c2cnccn2)ns1`, the MIC was 25 µM and 4.5 µg/mL.

Take `O=c1oc(-c2ccncc2)ns1`: the minimal inhibitory concentration (MIC) was 50 µM and 9 µg/mL.

On to `NNC(=O)c1ccncc1` [ISONIAZID], for which the MIC was 0.15 µM and 0.018 µg/mL.

For the compound `Oc1nc(-c2cccnc2)no1`, the minimum inhibitory concentration (MIC) is > 1600 µM and > 261 µg/mL.

Regarding `CC(C)(C)C(=O)OCSc1nc(-c2cnccn2)no1`, the MIC was 400 µM and 118 µg/mL.

As to `CC(C)(C)C(=O)OCn1c(-c2cnccn2)noc1=O`, the minimum inhibitory concentration (MIC) was 200 µM and 56 µg/mL.

For `CC(C)(C)C(=O)OCn1c(-c2cccnc2)noc1=O`, the MIC is 100 µM and 28 µg/mL.

For `Sc1nc(-c2cccnc2)no1`, the minimum inhibitory concentration (MIC) is > 1600 µM and > 286 µg/mL.

Regarding `CC(C)(C)C(=O)OCSc1nc(-c2ccncc2)no1`, the minimal inhibitory concentration (MIC) was 200 µM and 59 µg/mL.

In the case of `CC(C)(C)C(=O)OCn1c(-c2ccncc2)noc1=O`, the minimal inhibitory concentration (MIC) is 50 µM and 14 µg/mL.

For `Oc1nc(-c2ccncc2)no1`, the MIC was > 1600 µM and > 261 µg/mL.

In the case of `CC(C)(C)C(=O)OCn1nnnc1-c1cnccn1`, the minimum inhibitory concentration (MIC) was 50 µM and 13 µg/mL.

Regarding `Oc1nc(-c2cnccn2)no1`, the MIC was 800 µM and 131 µg/mL.

As to `CC(C)(C)C(=O)OCSc1nc(-c2cccnc2)no1`, the MIC is 200 µM and 59 µg/mL.

`Sc1nc(-c2cnccn2)no1`: the MIC is 1600 µM and 288 µg/mL.

A word on the MIC: it is the least concentration at which growth counts as inhibited. Lower therefore signals greater potency.
